Results from different studies.
Target: Phosphatidylinositol 4,5-bisphosphate 3-kinase catalytic subunit delta isoform (PIK3CD, Homo sapiens, UniProt O00329)
Sequence (O00329 1-1044, as in one of the studies): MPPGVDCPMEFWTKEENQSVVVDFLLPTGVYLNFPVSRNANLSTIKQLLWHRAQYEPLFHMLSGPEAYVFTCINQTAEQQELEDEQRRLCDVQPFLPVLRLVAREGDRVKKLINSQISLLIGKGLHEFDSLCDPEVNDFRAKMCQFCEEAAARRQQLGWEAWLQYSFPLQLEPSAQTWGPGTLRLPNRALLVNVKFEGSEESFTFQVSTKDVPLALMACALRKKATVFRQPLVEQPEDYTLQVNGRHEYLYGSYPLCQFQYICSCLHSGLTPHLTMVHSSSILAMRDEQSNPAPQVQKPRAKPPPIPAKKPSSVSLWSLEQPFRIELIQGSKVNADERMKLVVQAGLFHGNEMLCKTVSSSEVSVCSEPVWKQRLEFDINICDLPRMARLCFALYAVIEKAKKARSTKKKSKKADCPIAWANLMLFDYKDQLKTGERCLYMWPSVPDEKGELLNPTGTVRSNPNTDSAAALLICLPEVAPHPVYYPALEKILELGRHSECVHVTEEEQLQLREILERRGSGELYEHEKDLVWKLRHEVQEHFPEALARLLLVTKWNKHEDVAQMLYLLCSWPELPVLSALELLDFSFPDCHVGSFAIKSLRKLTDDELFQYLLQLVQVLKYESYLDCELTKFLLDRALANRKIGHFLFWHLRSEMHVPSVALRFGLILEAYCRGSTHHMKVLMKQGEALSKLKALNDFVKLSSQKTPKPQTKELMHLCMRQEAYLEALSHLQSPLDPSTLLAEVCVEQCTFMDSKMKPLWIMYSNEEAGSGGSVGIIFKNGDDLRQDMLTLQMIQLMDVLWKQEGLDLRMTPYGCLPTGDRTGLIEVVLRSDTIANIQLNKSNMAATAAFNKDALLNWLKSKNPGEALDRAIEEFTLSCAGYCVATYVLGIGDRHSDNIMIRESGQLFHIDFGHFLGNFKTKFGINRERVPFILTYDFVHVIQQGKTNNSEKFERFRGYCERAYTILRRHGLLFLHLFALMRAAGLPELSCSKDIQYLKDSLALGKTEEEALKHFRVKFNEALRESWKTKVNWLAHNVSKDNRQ

| Compound | effect on | technique | tested at | remaining binding |
| --- | --- | --- | --- | --- |
| O=C(NCC1CCOCC1)c1n[nH]cc1NC(=O)c1c(F)cccc1F | binding | competition with immobilised ligand | 1 µM | 87% |
| CNC(=O)Nc1ccc2c(c1)[C@@]1(CC2)OC(=O)N(CC(=O)N(Cc2ccc(F)cc2)[C@@H](C)C(F)(F)F)C1=O | cell-free assay | competition with immobilised ligand | 1 µM | 100% |
| COc1ccnn2ncc(-c3ccnc(N(C)C)n3)c12 | binding | – | 1 µM | 68% |
| O=C(NCCCN1CCOCC1)c1ccc(Nc2ncc(Cl)c(-c3ccc(Cl)s3)n2)cc1 | binding | competition with immobilised ligand | 1 µM | 100% |
| CN(C)c1ncc(F)c(-c2cnn3ncccc23)n1 | binding | – | 1 µM | 98% |
| Cc1cc(NC(=O)c2cccc(S(F)(F)(F)(F)F)c2)cc(-n2ccn3nc(-c4cccnc4)cc23)c1 | cell-free assay | competition with immobilised ligand | 1 µM | 100% |
| CN(C)c1nccc(-c2cnn3ncccc23)n1 | binding | – | 1 µM | 85% |
| CNC(=O)[C@@H]1CC[C@@H](n2c(-c3ccc4cnccc4c3)nc3ccc(C(=O)NCc4cccc(C(N)=O)c4)cc32)C1 | binding | competition with immobilised ligand | 1 µM | 100% |
| C[C@@H](c1ccc(-n2cnc3c(N)ncnc32)cc1)N1CCc2nn(C)c(Cc3ccccc3)c2C1=O | binding | competition with immobilised ligand | 0.1 µM | 61% |
| N[C@@H]1CCN(c2nccc(-c3cnn4ncccc34)n2)C1 | binding | – | 1 µM | 100% |
| Nc1ncc2c(n1)-c1c([nH]c3ccc(C#CC4CC4)cc13)CCCC2 | binding | competition with immobilised ligand | 1 µM | 70% |
| CC1=C(C#N)[C@@H](c2ccc3[nH]nc(C)c3c2)C(C#N)=C(c2ccc(Cl)cc2)N1 | cell-free assay | competition with immobilised ligand | 1 µM | 100% |
| O=C(NCCCN1CCOCC1)c1ccc(Nc2nccc(-c3cc4ccccc4s3)n2)cc1 | binding | competition with immobilised ligand | 1 µM | 56% |
| CSc1cccnc1N1CCN(Cc2nc3ccccc3[nH]2)CC1 | cell-free assay | competition with immobilised ligand | 1 µM | 100% |
| O=C(c1ccc(Nc2ncc(Cl)c(-c3cc4ccccc4s3)n2)cc1)N1CCC(N2CCCC2)CC1 | binding | competition with immobilised ligand | 1 µM | 71% |
| Cc1nc(N2CC[C@@H](O)C2)ncc1-c1cc(C(F)(F)F)cc2[nH]ncc12 | cell-free assay | competition with immobilised ligand | 1 µM | 72% |
| C[C@@H]1CCN(c2nccc(-c3cnn4ncccc34)n2)C1 | binding | – | 1 µM | 100% |
| CCN1CCN(Cc2ccc(C(=O)Nc3ccc(C)c(Oc4ccc5c(c4)CC(=O)N5)c3)cc2C(F)(F)F)CC1 | binding | competition with immobilised ligand | 1 µM | 100% |
| Cc1cnn2ncc(-c3ccnc(N(C)C)n3)c2c1 | binding | – | 1 µM | 100% |
| O=C1NC(c2ccccn2)Sc2ccccc21 (stereo not drawn) | cell-free assay | competition with immobilised ligand | 1 µM | 51% |
| c1cncc(-c2cccc(Nc3nccc(NC4CCCCC4)n3)c2)c1 | binding | competition with immobilised ligand | 10 µM | 88% |
